Active and inactive are the calls of the source. The rule behind the calls is not given here.
Assays:
D(3) dopamine receptor = D(3) dopamine receptor (Rattus norvegicus, UniProt P19020); assay: In vitro binding affinity against cloned mammalian Dopamine receptor D3 expressed in CHO cells by, using [3H]-spiperone as radioligand; assay type: cell-based; details: read-out: Ki
[1] = target: 5-hydroxytryptamine receptor 1D (Homo sapiens, UniProt P28221); assay: In vitro binding affinity against cloned mammalian 5-hydroxytryptamine 1D receptor alpha expressed in CHO cells, by using [3H]5-HT as radioligand; assay type: cell-based
Procedure, shortened: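 Competition binding on CHO-cell membranes (20-60 μg protein) in 50 mM Tris, 5 mM MgCl2, 0.1% ascorbic acid, pH 7.4. Nonspecific binding defined with excess serotonin. 11 drug concentrations, each in duplicate. Incubated 1 h at room temperature, protected from light, then filtered and scintillation counted. IC50 taken from a one-site fit; Ki by Cheng-Prusoff.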

Rattus norvegicus [2] = assay: The compound was tested in vivo for biochemical effect against the changes in different brain area levels of DOPA in reserpinized rat hemispheres (mainly cortex)at dose 3.1 uM/kg; inactive; assay type: functional, organism-based
Rattus norvegicus [3] = assay: The compound was tested in vivo for biochemical effect against the changes in different brain area levels of 5-HTP in reserpinized rat hemispheres (mainly cortex)at dose 3.1 uM/kg; inactive; assay type: functional, organism-based
D(2) dopamine receptor [4] = target: T1, D(2) dopamine receptor (Rattus norvegicus, UniProt P61169); assay: Binding affinity rat Dopamine receptor D2 expressed in CHO-K1 cells by [3H]U-86170 displacement.; assay type: cell-based
Rattus norvegicus [5] = assay: The compound was tested in vivo for biochemical effect against the changes in different brain area levels of DOPA in reserpinized rat limbic system at dose 50 uM/kg; inactive; assay type: functional, organism-based
Rattus norvegicus [6] = assay: In vivo changes in different brain area levels of 5-HTP in reserpinized rat corpus striatum.; assay type: functional
Procedure, shortened: (§1)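 Male Sprague-Dawley rats (200-300 g) pretreated with reserpine 5 mg/kg sc 18 h before. Injection volume 5 mL/kg at neutral pH. Brain-region 5-HTP measured by HPLC with electrochemical detection. Dose-response curves used four to six doses, n = 4.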

[7] = target: T2, 5-hydroxytryptamine receptor 1B (Homo sapiens, UniProt P28222); assay: In vitro binding affinity against cloned mammalian 5-hydroxytryptamine 1D receptor beta expressed in CHO cells, by using [3H]5-HT as radioligand; assay type: cell-based
Procedure, shortened: (§2)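 Membranes from CHO cells stably expressing the cloned receptor, made by mechanical disruption in ice-cold Tris/EDTA/EGTA pH 7.4 and differential centrifugation. [3H]serotonin at 1.7 nM in 50 mM Tris, 5 mM MgCl2, 0.1% ascorbic acid, pH 7.4. 11 drug concentrations in duplicate, 1 h at room temperature protected from light, then filtration. Excess serotonin defines nonspecific binding. One-site IC50 fit, Ki by Cheng-Prusoff.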

Rattus norvegicus [8] = assay: The compound was tested in vivo for biochemical effect against the changes in different brain area levels of DOPA in reserpinized rat corpus striatum at dose 50 uM/kg; inactive; assay type: functional, organism-based
Rattus norvegicus [9] = assay: The compound was tested in vivo for biochemical effect against the changes in different brain area levels of DOPA in reserpinized rat corpus striatum at dose 12.5 uM/kg; inactive; assay type: functional, organism-based
Procedure, shortened: (§3)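 Male Sprague-Dawley rats (200-300 g) pretreated with reserpine 5 mg/kg sc 18 h before. Injection volume 5 mL/kg, test solutions at neutral pH. DOPA and 5-HTP in limbic system, striatum and hemispheres measured by HPLC with electrochemical detection. Dose-response curves from four to six dose levels (n = 4) per brain area.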

Rattus norvegicus [10] = assay: In vivo for biochemical effect against brain area levels of 5-HTP in reserpinized rat hemispheres (mainly cortex).; assay type: functional; procedure, shortened: as §3
Rattus norvegicus [11] = assay: The compound was tested in vivo for biochemical effect against the changes in different brain area levels of DOPA in reserpinized rat hemispheres (mainly cortex)at dose 12.5 uM/kg; inactive; assay type: functional, organism-based; procedure, shortened: as §3
D(2) dopamine receptor [12] = target: T1, D(2) dopamine receptor; assay: In vitro binding affinity against cloned mammalian Dopamine receptor D2 expressed in CHO cells using [3H]U-86170 as radioligand; assay type: cell-based; details: read-out: Ki
Procedure, shortened: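 Membranes from CHO cells (20-60 μg protein) in 20 mM HEPES, 10 mM MgSO4, pH 7.4. Nonspecific binding defined with excess haloperidol. 11 concentrations, each in duplicate. Incubated 1 h at room temperature, then filtered and counted. IC50 from a one-site competition fit, converted to Ki by Cheng-Prusoff.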

Rattus norvegicus [13] = assay: The compound was tested in vivo for biochemical effect against the changes in different brain area levels of DOPA in reserpinized rat limbic system at dose 12.5 uM/kg; inactive; assay type: functional, organism-based; procedure, shortened: as §3
Rattus norvegicus [14] = assay: In vivo changes in different brain area levels of 5-HTP in reserpinized rat limbic system.; assay type: functional; procedure, shortened: as §1
Rattus norvegicus [15] = assay: The compound was tested in vivo for biochemical effect against the changes in different brain area levels of DOPA in reserpinized rat corpus striatum at dose 3.1 umol/kg; Partial effect; assay type: functional, organism-based; procedure, shortened: as §3
Rattus norvegicus [16] = assay: The compound was tested in vivo for biochemical effect against the changes in different brain area levels of DOPA in reserpinized rat limbic system at dose 3.1 umol/kg; Partial effect; assay type: functional, organism-based; procedure, shortened: as §3
Rattus norvegicus [17] = assay: The compound was tested in vivo for biochemical effect against the changes in different brain area levels of DOPA in reserpinized rat hemispheres (mainly cortex)at dose 3.1 umol/kg; Inactive; assay type: functional, organism-based; procedure, shortened: as §3
Rattus norvegicus [18] = assay: The compound was tested in vivo for biochemical effect against the changes in different brain area levels of DOPA in reserpinized rat corpus striatum at dose 12.5 umol/kg; Partial effect; assay type: functional, organism-based
Rattus norvegicus [19] = assay: The compound was tested in vivo for biochemical effect against the changes in different brain area levels of DOPA in reserpinized rat hemispheres (mainly cortex)at doest 12.5 umol/kg; Inactive; assay type: functional, organism-based
Rattus norvegicus [20] = assay: The compound was tested in vivo for biochemical effect against the changes in different brain area levels of DOPA in reserpinized rat limbic system at dose 12.5 umol/kg; Partial effect; assay type: functional, organism-based
Rattus norvegicus [21] = assay: The compound was tested in vivo for biochemical effect against the changes in different brain area levels of DOPA in reserpinized rat corpus striatum at dose 3.1 uM/kg; Inactive; assay type: functional, organism-based; procedure, shortened: as §3
Rattus norvegicus [22] = assay: The compound was tested in vivo for biochemical effect against the changes in different brain area levels of DOPA in reserpinized rat hemispheres (mainly cortex)at dose 3.1 uM/kg; Inactive; assay type: functional, organism-based; procedure, shortened: as §3
Rattus norvegicus [23] = assay: The compound was tested in vivo for biochemical effect against the changes in different brain area levels of 5-HTP in reserpinized rat limbic system at dose 3.1 uM/kg; Inactive; assay type: functional, organism-based
Rattus norvegicus [24] = assay: The compound was tested in vivo for biochemical effect against the changes in different brain area levels of 5-HTP in reserpinized rat hemispheres (mainly cortex)at dose 3.1 uM/kg; Inactive; assay type: functional, organism-based
Rattus norvegicus [25] = assay: The compound was tested in vivo for biochemical effect against the changes in different brain area levels of DOPA in reserpinized rat limbic system at dose 3.1 uM/kg; Inactive; assay type: functional, organism-based; procedure, shortened: as §3
Rattus norvegicus [26] = assay: The compound was tested in vivo for biochemical effect against the changes in different brain area levels of 5-HTP in reserpinized rat corpus striatum at dose 3.1 uM/kg; Inactive; assay type: functional, organism-based
Rattus norvegicus [27] = assay: The compound was tested in vivo for biochemical effect against the changes in different brain area levels of DOPA in reserpinized rat corpus striatum at dose 25 uM/kg; Inactive; assay type: functional, organism-based
Rattus norvegicus [28] = assay: The compound was tested in vivo for biochemical effect against the changes in different brain area levels of DOPA in reserpinized rat hemispheres (mainly cortex)at does 25 uM/kg; Inactive; assay type: functional, organism-based
Rattus norvegicus [29] = assay: The compound was tested in vivo for biochemical effect against the changes in different brain area levels of 5-HTP in reserpinized rat limbic system at dose 25 uM/kg; Inactive; assay type: functional, organism-based
Rattus norvegicus [30] = assay: The compound was tested in vivo for biochemical effect against the changes in different brain area levels of DOPA in reserpinized rat limbic system at dose 25 uM/kg; Inactive; assay type: functional, organism-based
Rattus norvegicus [31] = assay: The compound was tested in vivo for biochemical effect against the changes in different brain area levels of 5-HTP in reserpinized rat corpus striatum at dose 25 uM/kg; Inactive; assay type: functional, organism-based
Rattus norvegicus [32] = assay: The compound was tested in vivo for biochemical effect against the changes in different brain area levels of 5-HTP in reserpinized rat hemispheres (mainly cortex)at dose 25 uM/kg; Inactive; assay type: functional, organism-based
[33] = target: T2, 5-hydroxytryptamine receptor 1B; assay: The compound was tested in vitro for binding affinity against cloned mammalian 5-hydroxytryptamine 1D receptor beta expressed in CHO cells, by using [3H]5-HT as radioligand; assay type: cell-based; design: concentration or dose not given beside the values; details: concentration not given here; procedure, shortened: as §2
Rattus norvegicus [34] = assay: The compound was tested in vivo for biochemical effect against the changes in different brain area levels of DOPA in reserpinized rat hemispheres (mainly cortex)at does 12.5 uM/kg; inactive; assay type: functional, organism-based; procedure, shortened: as §3
Rattus norvegicus [35] = assay: The compound was tested in vivo for biochemical effect against the changes in different brain area levels of DOPA in reserpinized rat corpus striatum; assay type: functional; procedure, shortened: as §3

T2 sequence (P28222 whole entry): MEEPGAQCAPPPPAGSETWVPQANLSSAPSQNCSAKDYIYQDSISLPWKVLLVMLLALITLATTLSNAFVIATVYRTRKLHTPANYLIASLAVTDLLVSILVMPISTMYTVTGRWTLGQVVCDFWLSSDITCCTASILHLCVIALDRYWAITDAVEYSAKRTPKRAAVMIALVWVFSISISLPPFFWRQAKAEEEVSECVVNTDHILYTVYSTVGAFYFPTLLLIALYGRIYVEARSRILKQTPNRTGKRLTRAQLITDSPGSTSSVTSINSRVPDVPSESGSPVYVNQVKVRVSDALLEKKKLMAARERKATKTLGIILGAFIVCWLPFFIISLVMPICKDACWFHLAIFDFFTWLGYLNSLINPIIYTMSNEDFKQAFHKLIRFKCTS
T1 sequence (P61169 whole entry): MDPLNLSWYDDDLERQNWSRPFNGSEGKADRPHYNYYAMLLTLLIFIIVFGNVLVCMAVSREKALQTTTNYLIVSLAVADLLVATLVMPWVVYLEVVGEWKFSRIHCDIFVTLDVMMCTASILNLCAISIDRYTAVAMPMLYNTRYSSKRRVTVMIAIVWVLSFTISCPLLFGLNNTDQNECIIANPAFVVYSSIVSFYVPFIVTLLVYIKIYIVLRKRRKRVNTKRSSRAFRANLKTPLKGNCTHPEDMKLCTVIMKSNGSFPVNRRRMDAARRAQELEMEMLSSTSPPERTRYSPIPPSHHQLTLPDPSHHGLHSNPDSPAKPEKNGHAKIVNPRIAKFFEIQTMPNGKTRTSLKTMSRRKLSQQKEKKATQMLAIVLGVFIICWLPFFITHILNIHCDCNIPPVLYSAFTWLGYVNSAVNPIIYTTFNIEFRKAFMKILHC
5-hydroxytryptamine receptor 1D, sequence (P28221 whole entry): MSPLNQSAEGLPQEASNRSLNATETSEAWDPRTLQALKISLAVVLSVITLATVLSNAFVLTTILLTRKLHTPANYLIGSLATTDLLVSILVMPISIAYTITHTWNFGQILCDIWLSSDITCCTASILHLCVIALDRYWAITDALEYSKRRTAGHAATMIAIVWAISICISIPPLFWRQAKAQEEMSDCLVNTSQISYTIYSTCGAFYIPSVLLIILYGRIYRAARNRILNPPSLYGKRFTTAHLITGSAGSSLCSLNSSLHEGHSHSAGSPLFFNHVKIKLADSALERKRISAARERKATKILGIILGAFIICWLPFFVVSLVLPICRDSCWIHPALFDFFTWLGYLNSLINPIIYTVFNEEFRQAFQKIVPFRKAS
D(3) dopamine receptor, sequence (P19020 whole entry): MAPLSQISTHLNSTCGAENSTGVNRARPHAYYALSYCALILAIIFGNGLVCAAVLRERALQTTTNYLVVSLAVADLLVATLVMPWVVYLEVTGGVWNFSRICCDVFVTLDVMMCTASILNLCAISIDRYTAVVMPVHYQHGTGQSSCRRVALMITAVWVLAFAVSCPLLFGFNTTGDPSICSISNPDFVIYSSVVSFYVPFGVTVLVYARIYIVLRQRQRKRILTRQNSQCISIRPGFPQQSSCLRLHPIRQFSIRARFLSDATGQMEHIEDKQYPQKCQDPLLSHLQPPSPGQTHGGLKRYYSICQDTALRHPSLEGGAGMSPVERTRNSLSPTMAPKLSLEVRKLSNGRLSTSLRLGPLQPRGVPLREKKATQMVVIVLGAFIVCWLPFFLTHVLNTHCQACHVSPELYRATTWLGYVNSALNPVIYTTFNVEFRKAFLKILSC

SMILES: c1ccc(CCCNCC2CCc3ccc4[nH]ccc4c3C2)cc1 (centres undefined)
- Ki (D(3) dopamine receptor): 199 nM
- Ki [1]: 63 nM
- ED50 (Rattus norvegicus [2]): inactive
- ED50 (Rattus norvegicus [3]): inactive
- Ki (D(2) dopamine receptor [4]): 32 nM
- ED50 (Rattus norvegicus [5]): inactive
- ED50 (Rattus norvegicus [6]): 34 µmol/kg
- Ki [7]: 228 nM
- ED50 (Rattus norvegicus [8]): inactive

SMILES: CCCN(CC(C)C)[C@@H]1CCc2ccc3[nH]ccc3c2C1
- ED50 (Rattus norvegicus [9]): inactive
- ED50 (Rattus norvegicus [10]): 3.59 µmol/kg
- ED50 (Rattus norvegicus [11]): inactive
- Ki (D(3) dopamine receptor): 18 nM
- Ki [1]: 35 nM
- Ki (D(2) dopamine receptor [12]): 5.7 nM
- ED50 (Rattus norvegicus [13]): inactive
- ED50 (Rattus norvegicus [6]): 1.23 µmol/kg
- Ki [7]: 219 nM
- ED50 (Rattus norvegicus [14]): 1.8 µmol/kg

SMILES: CCCN(CCC)[C@@H]1CCc2ccc3[nH]cc(C=O)c3c2C1
- ED50 (Rattus norvegicus [15]): Weak activity
- ED50 (Rattus norvegicus [16]): Weak activity
- ED50 (Rattus norvegicus [17]): inactive

SMILES: CCCN(CCCc1ccccc1)[C@@H]1CCc2ccc3[nH]cc(C=O)c3c2C1
- ED50 (Rattus norvegicus [18]): Weak activity
- ED50 (Rattus norvegicus [19]): inactive
- ED50 (Rattus norvegicus [10]): 0.75 µmol/kg
- Ki (D(3) dopamine receptor): 19 nM
- Ki [1]: 0.9 nM
- Ki (D(2) dopamine receptor [12]): 5.8 nM
- ED50 (Rattus norvegicus [20]): Weak activity
- ED50 (Rattus norvegicus [6]): 0.43 µmol/kg
- Ki [7]: 14 nM

SMILES: CCCN(Cc1ccccc1)C1CCc2ccc3[nH]cc(C=O)c3c2C1 (centres undefined)
- Ki (D(3) dopamine receptor): 115 nM
- ED50 (Rattus norvegicus [21]): inactive
- Ki [1]: 33 nM
- Ki (D(2) dopamine receptor [12]): 90 nM
- ED50 (Rattus norvegicus [22]): inactive
- ED50 (Rattus norvegicus [23]): inactive
- ED50 (Rattus norvegicus [24]): inactive
- ED50 (Rattus norvegicus [25]): inactive
- ED50 (Rattus norvegicus [26]): inactive
- Ki [7]: 992 nM

SMILES: CCCN(CCCCN1C(=O)CC(C)(C)CC1=O)[C@H]1CCc2ccc3[nH]cc(C=O)c3c2C1
- Ki (D(3) dopamine receptor): 1270 nM
- ED50 (Rattus norvegicus [27]): inactive
- Ki [1]: 250 nM
- Ki (D(2) dopamine receptor [12]): 859 nM
- ED50 (Rattus norvegicus [28]): inactive
- ED50 (Rattus norvegicus [29]): inactive
- ED50 (Rattus norvegicus [30]): inactive
- Ki [7]: 1620 nM
- ED50 (Rattus norvegicus [31]): inactive
- ED50 (Rattus norvegicus [32]): inactive

SMILES: C=CCN(CCC)C1CCc2ccc3[nH]ccc3c2C1 (centres undefined)
- inhibition [33]: < 45%
- Ki (D(3) dopamine receptor): 77 nM
- Ki [1]: 35 nM
- ED50 (Rattus norvegicus [13]): inactive
- Ki (D(2) dopamine receptor [4]): 42 nM
- ED50 (Rattus norvegicus [34]): inactive
- ED50 (Rattus norvegicus [6]): 0.18 µmol/kg
- ED50 (Rattus norvegicus [35]): 0.97 µmol/kg

Reference: ChEMBL document CHEMBL1128739, “Structure-activity relationships in the 8-amino-6,7,8,9-tetrahydro-3H-benz[e]indole ring system. 2. Effects of 8-amino nitrogen substitution on serotonin receptor binding and pharmacology” (J Med Chem, 1995)
